By MIC is commonly meant the lowest concentration that inhibits growth of the organism. Higher therefore signals a need for much substance.

The test system of test [1] is Staphylococcus epidermidis. In words: Antibacterial activity against Staphylococcus epidermidis ATCC 35984 by broth microdilution method. The test is classed as functional. Conditions: RP62A. The method, boiled down: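 MIC determined by CLSI broth microdilution […].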
On the technique in general: In broth dilution the organism is exposed to a series of concentrations in liquid medium.

Test [2] has as its system Staphylococcus epidermidis. The experiment in a line: Antibacterial activity against Staphylococcus epidermidis ATCC 35984 assessed as inhibition of biofilm production after 6 hrs. Type of test: functional, RP62A. Conditions: in the assay text read “after 18 hrs” for “after 6 hrs”. In short, it runs like this:
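Young S. epidermidis biofilm grown 6 h at 37 °C in TSB with glucose in microtiter wells, washed four times with PBS, then exposed to fresh TSB carrying serially diluted compounds for 18 h at 37 °C. After PBS washes, methanol fixation 15 min, air drying and crystal violet staining. Washed dried biofilm served as blank (subtracted), TSB-only biofilm as positive control; triplicate wells, three repeats.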

Test [3] has as its system Staphylococcus epidermidis. In words: Antibacterial activity against Staphylococcus epidermidis ATCC 35984 assessed as inhibition of biofilm production after 18 hrs.

Converted amounts (≈) assume the structure as drawn.

On to `Cc1ccc(/N=C2/S/C(=C\c3ccc(-c4cccc(C(=O)O)c4)o3)C(=O)N2c2ccc(C)cc2)cc1`, for which, in test [1], the MIC was determined as 6.25 µM (≈ 3.09 µg/mL). For the same compound, the Biofilm inhibitory concentration in test [2] is 12.5 µM.

As for `CCOC(=O)C1=C(c2ccccc2)N=c2s/c(=C\c3ccc(OCC(=O)O)cc3)c(=O)n2C1c1ccc(OC)cc1` (stereo not given), the MIC in test [1] turned out to be 25 µM (≈ 14.3 µg/mL). The Biofilm inhibitory concentration in test [2] was 50 µM.

As for `CCOC(=O)C1=C(c2ccccc2)N=c2s/c(=C\c3ccc(-c4cccc(C(=O)O)c4)o3)c(=O)n2C1c1ccccc1` (stereo not given), in test [1], the MIC was > 200 µM. Moreover, in test [2], the Biofilm inhibitory concentration is >200 µM.

Turning to `CCOC(=O)C1=C(c2ccccc2)N=c2s/c(=C\c3ccc(-c4cccc(C(=O)O)c4)o3)c(=O)n2C1c1ccc(OC)cc1` (stereo not given), the MIC in test [1] was 6.25 µM (≈ 3.79 µg/mL). Besides, the Biofilm inhibitory concentration in test [2] was 25 µM.

Consider `CCOC(=O)C1=C(c2ccccc2)N=c2s/c(=C\c3ccc(-c4cccc(C(=O)OC)c4)o3)c(=O)n2C1c1ccccc1` (stereo not given), for which, in test [1], the MIC was > 200 µM. Further, the Biofilm inhibitory concentration in test [2] is >200 µM.

Regarding `CCOC(=O)C1=C(c2ccccc2)N=c2s/c(=C\c3ccc(-c4cccc(C(=O)OC)c4)o3)c(=O)n2C1c1ccc(OC)cc1` (stereo not given), the MIC in test [1] was > 200 µM. Also, the Biofilm inhibitory concentration in test [2] was >200 µM.

For `CCOC(=O)C1=C(c2ccccc2)N=c2s/c(=C\c3cccc(O)c3)c(=O)n2C1c1ccc(OC)cc1` (stereo not given), the MIC in test [1] was > 200 µM. Besides, the Biofilm inhibitory concentration in test [2] is >200 µM.

Consider `CCOC(=O)C1=C(c2ccccc2)N=c2s/c(=C\c3ccc(N(C)C)cc3)c(=O)n2C1c1ccc(OC)cc1` (stereo not given), for which the MIC in test [1] was > 200 µM. In addition, the Biofilm inhibitory concentration in test [2] is >200 µM.

Take `CCOC(=O)C1=C(c2ccccc2)N=c2s/c(=C\c3cccc([N+](=O)[O-])c3)c(=O)n2C1c1ccc(OC)cc1` (stereo not given): the MIC in test [1] was > 200 µM. The Biofilm inhibitory concentration in test [2] was >200 µM.

With `CCOC(=O)C1=C(c2ccccc2)N=c2s/c(=C\c3ccc(O)c(OC)c3)c(=O)n2C1c1ccc(OC)cc1` (stereo not given), the MIC in test [1] was > 200 µM. Besides, the Biofilm inhibitory concentration in test [2] is >200 µM.

For `CCOC(=O)C1=C(c2ccccc2)N=c2s/c(=C\c3ccc(O)cc3)c(=O)n2C1c1ccc(OC)cc1` (stereo not given), the MIC in test [1] was > 200 µM. Also, in test [2], the Biofilm inhibitory concentration was >200 µM.

In the case of `CCOC(=O)C1=C(c2ccccc2)N=c2s/c(=C\c3ccc(OCC(=O)O)cc3)c(=O)n2C1c1ccc2c(c1)OCO2` (stereo not given), in test [1], 25 µM (≈ 14.6 µg/mL) was the least that counted as inhibitory (MIC). In addition, in test [2], the Biofilm inhibitory concentration is 50 µM.

In test [1], `COc1ccc(C/N=C2/S/C(=C\c3ccc(OCC(=O)O)cc3)C(=O)N2Cc2ccc(OC)cc2)cc1` came in with an MIC of 12.5 µM (≈ 6.48 µg/mL). For the same compound, the Biofilm inhibitory concentration in test [2] came out at 25 µM.

In the case of `COc1ccc(C/N=C2/S/C(=C\c3ccc(-c4cccc(C(=O)O)c4)o3)C(=O)N2Cc2ccc(OC)cc2)cc1`, it took 50 µM (≈ 27.7 µg/mL) to inhibit growth in test [1] (MIC).

For the compound `COc1ccc(/N=C2/S/C(=C\c3ccc(-c4cccc(C(=O)O)c4)o3)C(=O)N2c2ccc(OC)cc2)cc1`, in test [3], the INH is 6.25 µM. In test [1], this compound came in with an MIC of 6.25 µM (≈ 3.29 µg/mL).

Consider `Cc1ccccc1/N=C1/S/C(=C\c2ccc(-c3cccc(C(=O)O)c3)o2)C(=O)N1c1ccccc1C`, for which the MIC in test [1] came out at 12.5 µM (≈ 6.18 µg/mL). In test [2], the Biofilm inhibitory concentration turned out to be 25 µM.

For `Cc1ccccc1/N=C1/S/C(=C\c2ccc(-c3ccc(C(=O)O)cc3)o2)C(=O)N1c1ccccc1C`, in test [3], the INH is 6.25 µM. This compound gave an MIC in test [1] of 3.12 µM (≈ 1.55 µg/mL).

In turn, `CCOC(=O)C1=C(c2ccccc2)N=c2s/c(=C\c3ccc(-c4cccc(C(=O)O)c4)o3)c(=O)n2C1c1ccc2c(c1)OCO2` (stereo not given) yielded an MIC in test [1] of 6.25 µM (≈ 3.88 µg/mL). For the same compound, the Biofilm inhibitory concentration in test [2] amounted to 25 µM.

These data come from ChEMBL document CHEMBL1687867, “Thiazolidione derivatives as novel antibiofilm agents: design, synthesis, biological evaluation, and structure-activity relationships” (2011).
